Data on 1 compound can be found in paper PMC4326595 (Molecular cancer therapeutics, 2014).

Holding throughout (experiment): HDAC-Glo I/II luminescent assay
Holding throughout (format): biochemical

For assay [1], the target named is HDAC 1 (Homo sapiens, UniProt Q13547). The procedure, abridged:
(§1)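 Recombinant human enzymes: HDAC1 C-terminal GST, HDAC2/8/10 C-terminal His, HDAC6 N-terminal GST, HDAC3 as NCOR1 complex; each at a level in the lower linear titration range giving similar signal. Test compound, 15-point 3-fold dilutions (DMSO), pre-incubated with enzyme 20–30 min, room temperature; HDAC-Glo I/II detection reagent added, luminescence read after 20 min. Quadruplicate wells; IC50 values determined.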

For assay [2], the target named is T1, HDAC 6 (Homo sapiens, UniProt Q9UBN7).
T1 sequence (Q9UBN7 1-1215): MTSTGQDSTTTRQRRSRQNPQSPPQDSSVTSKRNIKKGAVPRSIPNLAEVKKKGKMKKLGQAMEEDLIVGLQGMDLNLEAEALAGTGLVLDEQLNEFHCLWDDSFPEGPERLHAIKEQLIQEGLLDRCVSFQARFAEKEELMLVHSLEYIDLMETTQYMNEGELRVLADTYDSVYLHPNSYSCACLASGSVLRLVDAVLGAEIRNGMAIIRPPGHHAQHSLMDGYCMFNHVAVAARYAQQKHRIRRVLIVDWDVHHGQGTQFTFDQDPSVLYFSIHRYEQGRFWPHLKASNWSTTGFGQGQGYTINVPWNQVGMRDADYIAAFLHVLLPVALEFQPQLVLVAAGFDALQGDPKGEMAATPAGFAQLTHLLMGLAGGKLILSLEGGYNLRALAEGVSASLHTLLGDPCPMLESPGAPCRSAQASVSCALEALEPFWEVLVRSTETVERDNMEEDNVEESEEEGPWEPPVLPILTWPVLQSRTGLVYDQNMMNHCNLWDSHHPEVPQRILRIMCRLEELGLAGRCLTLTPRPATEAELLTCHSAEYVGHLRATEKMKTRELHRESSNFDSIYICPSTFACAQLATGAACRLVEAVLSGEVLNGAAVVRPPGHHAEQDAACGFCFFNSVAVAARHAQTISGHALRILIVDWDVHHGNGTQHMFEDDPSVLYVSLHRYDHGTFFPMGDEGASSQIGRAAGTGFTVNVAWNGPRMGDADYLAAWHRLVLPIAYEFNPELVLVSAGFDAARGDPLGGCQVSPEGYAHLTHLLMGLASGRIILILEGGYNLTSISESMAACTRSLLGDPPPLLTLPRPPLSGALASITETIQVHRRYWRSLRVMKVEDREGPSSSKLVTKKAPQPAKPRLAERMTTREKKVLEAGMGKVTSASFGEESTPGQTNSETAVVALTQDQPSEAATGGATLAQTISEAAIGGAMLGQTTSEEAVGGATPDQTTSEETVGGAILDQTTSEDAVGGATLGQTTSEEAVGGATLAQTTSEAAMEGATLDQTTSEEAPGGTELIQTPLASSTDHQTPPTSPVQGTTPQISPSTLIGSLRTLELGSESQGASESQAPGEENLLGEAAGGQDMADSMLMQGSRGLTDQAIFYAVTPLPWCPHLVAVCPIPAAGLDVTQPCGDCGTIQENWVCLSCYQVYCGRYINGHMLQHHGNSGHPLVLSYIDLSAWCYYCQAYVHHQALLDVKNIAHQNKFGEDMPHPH
The method in brief:
as §1

Assay [3] concerns the target HDAC 2 (Homo sapiens, UniProt Q92769). The method in brief:
as §1

Assay [4] addresses HDAC 3/NCOR1 (Homo sapiens, UniProt O15379). The method in brief: as §1
Assay [5] has as its target T2, HDAC 8 (Homo sapiens, UniProt Q9BY41).
T2 sequence (Q9BY41 1-377): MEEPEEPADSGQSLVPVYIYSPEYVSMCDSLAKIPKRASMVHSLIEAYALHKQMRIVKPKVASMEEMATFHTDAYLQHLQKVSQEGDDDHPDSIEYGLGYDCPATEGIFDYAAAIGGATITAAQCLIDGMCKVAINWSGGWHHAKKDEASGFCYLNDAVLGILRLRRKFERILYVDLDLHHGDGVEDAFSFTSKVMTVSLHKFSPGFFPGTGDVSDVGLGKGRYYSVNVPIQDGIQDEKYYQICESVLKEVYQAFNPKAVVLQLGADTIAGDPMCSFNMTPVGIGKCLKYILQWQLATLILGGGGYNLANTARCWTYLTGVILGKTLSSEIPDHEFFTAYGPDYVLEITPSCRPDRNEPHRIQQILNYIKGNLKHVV
The method in brief:
as §1

In assay [6] the target is T3, HDAC 10 (Homo sapiens, UniProt Q969S8).
T3 sequence (Q969S8 1-669): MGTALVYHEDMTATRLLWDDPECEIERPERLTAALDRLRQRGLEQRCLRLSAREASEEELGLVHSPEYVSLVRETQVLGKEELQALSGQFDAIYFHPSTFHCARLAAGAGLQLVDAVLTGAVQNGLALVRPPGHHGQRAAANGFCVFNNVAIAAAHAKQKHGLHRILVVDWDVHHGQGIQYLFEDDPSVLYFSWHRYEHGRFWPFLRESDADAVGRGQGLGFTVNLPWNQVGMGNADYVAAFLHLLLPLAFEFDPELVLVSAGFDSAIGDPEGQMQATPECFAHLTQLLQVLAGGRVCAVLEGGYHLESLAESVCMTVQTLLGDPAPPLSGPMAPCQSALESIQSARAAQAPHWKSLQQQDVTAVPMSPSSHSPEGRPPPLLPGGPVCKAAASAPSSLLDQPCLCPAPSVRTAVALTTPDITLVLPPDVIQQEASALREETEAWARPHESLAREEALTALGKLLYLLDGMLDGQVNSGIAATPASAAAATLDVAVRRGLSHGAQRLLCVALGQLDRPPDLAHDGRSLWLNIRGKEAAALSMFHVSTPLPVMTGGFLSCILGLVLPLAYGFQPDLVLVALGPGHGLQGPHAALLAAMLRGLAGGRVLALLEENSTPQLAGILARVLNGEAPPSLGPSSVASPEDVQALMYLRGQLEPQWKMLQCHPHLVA
The method in brief: as §1

Sequence of HDAC 3/NCOR1 (O15379 whole entry): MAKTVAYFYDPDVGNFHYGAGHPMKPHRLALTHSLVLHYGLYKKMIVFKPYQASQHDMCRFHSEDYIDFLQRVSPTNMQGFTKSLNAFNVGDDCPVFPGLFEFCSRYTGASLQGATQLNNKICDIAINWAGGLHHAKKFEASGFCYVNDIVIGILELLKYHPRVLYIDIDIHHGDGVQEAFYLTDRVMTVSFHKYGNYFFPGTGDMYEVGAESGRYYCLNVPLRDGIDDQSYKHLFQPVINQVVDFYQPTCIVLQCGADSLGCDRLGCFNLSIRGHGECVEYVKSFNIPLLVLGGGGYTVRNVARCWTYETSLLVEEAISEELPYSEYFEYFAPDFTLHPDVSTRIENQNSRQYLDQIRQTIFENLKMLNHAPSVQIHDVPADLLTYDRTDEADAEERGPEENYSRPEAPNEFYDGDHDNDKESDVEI
Sequence of HDAC 3/NCOR1 (O75376 whole entry partner): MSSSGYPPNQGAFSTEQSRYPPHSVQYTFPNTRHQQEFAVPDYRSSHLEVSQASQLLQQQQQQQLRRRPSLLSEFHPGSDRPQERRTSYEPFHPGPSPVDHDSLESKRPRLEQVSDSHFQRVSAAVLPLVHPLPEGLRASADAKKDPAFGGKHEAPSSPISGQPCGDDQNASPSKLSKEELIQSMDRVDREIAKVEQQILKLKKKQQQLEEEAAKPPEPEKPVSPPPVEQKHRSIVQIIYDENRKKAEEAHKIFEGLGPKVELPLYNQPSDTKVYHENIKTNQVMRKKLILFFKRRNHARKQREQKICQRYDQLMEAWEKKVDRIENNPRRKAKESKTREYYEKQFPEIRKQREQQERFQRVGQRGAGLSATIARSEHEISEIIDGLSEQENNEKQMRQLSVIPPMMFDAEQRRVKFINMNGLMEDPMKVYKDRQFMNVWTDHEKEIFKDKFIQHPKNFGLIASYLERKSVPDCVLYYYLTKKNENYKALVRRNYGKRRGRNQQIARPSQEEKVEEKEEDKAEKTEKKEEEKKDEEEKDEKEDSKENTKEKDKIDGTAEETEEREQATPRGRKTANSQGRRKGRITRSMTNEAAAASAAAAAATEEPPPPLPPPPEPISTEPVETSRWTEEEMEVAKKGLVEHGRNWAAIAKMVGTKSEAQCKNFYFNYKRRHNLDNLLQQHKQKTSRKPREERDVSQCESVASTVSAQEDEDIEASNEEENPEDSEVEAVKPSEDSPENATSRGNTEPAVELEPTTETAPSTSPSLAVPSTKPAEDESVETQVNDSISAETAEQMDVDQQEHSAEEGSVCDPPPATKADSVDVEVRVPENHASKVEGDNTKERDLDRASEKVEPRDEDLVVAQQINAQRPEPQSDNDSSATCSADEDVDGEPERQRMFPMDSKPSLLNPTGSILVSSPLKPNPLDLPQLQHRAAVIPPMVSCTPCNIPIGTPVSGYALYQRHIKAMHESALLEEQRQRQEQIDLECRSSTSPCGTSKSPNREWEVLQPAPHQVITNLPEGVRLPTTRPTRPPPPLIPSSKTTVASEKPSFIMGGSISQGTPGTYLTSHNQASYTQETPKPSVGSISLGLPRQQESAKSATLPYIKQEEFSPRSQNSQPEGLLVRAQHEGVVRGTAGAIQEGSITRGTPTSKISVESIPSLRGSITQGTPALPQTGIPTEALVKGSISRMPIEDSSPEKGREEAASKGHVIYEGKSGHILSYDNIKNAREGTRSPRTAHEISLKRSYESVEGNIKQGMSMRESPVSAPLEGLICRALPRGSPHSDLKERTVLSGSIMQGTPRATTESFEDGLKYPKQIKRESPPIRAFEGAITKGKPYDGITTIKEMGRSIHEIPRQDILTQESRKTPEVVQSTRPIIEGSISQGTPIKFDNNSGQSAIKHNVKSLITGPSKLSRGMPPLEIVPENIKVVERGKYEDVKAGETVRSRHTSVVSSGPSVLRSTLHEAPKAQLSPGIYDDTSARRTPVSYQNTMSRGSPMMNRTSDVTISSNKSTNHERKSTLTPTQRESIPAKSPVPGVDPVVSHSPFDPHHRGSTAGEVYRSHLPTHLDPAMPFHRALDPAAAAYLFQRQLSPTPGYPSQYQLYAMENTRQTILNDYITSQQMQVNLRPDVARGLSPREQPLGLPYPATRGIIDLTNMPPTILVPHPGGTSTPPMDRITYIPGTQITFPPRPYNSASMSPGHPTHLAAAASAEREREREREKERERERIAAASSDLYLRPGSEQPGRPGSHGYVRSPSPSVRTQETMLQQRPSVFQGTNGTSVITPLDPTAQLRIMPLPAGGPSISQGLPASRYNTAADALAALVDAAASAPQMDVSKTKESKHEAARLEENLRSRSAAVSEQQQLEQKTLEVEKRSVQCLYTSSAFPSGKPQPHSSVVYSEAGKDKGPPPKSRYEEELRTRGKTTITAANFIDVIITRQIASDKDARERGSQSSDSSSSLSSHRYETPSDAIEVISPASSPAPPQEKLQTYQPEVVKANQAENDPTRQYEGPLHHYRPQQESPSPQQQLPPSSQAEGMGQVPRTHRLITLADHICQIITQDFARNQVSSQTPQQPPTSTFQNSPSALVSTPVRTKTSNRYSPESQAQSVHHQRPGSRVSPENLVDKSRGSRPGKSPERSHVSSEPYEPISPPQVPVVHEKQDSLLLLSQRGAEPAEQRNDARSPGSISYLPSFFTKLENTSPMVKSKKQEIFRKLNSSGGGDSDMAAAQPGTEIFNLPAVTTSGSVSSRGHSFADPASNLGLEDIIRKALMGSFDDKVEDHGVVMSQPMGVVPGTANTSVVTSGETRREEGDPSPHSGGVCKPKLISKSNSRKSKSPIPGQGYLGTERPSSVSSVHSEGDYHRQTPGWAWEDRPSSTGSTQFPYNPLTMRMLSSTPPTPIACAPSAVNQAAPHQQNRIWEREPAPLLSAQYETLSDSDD
Sequence of HDAC 1 (Q13547 whole entry): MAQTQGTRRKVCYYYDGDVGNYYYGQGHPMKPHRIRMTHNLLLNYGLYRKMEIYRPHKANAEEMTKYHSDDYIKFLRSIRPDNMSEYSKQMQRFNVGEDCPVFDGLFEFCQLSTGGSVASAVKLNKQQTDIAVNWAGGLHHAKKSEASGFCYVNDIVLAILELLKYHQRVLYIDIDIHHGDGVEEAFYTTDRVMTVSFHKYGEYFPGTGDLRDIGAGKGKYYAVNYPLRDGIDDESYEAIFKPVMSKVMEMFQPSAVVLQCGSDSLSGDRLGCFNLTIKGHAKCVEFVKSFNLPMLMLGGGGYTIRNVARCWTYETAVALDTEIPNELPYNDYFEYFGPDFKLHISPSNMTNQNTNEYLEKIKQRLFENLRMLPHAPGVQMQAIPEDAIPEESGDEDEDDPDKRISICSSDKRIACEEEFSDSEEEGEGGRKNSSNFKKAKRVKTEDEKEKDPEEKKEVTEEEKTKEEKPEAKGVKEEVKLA
Sequence of HDAC 2 (Q92769 whole entry): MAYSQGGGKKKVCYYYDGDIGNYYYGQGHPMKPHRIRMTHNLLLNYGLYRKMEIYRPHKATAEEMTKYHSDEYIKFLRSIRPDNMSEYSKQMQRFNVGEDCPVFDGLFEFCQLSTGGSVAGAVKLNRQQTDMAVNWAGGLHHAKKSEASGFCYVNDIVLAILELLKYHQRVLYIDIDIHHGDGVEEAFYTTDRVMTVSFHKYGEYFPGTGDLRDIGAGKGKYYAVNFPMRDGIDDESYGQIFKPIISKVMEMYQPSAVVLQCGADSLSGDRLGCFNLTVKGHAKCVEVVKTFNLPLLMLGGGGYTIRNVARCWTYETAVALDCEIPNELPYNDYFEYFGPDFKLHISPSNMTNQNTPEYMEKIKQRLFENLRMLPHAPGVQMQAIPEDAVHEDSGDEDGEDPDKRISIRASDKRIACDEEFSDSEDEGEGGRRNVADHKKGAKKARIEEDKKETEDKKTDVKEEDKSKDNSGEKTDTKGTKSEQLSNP

The IC50 is the midpoint of a concentration-inhibition curve. A lower IC50 goes with higher potency. With `COc1ccc(C=NNC(=O)CCCCCCC(=O)NO)cc1` [AB3], the IC50 in assay [1] turned out to be 2.28 nM; in assay [2], 35.8 nM; in assay [3], 3.12 nM; in assay [4], 1.82 nM; in assay [5], 60.3 nM; in assay [6], 11.1 nM.
